Columns and labels:
Type in all cases: functional
HCT-116 = assay: Growth inhibition of human HCT116 cells
HT-29 = assay: Growth inhibition of human HT-29 cells
SF-268 = assay: Growth inhibition of human SF268 cells
U-251 [1] = assay: Growth inhibition of human U251 cells
Malme-3M = assay: Growth inhibition of human MALME-3M cells
M14 = assay: Growth inhibition of human M14 cells
MDA-MB-435 = assay: Growth inhibition of human MDA-MB-435 cells
SK-MEL-2 = assay: Growth inhibition of human SK-MEL-2 cells
UACC-62 = assay: Growth inhibition of human UACC62 cells
OVCAR-5 [2] = assay: Growth inhibition of human OVCAR5 cells
SK-OV-3 = assay: Growth inhibition of human SKOV3 cells
786-0 = assay: Growth inhibition of human 786-0 cells
A498 [3] = assay: Growth inhibition of human A498 cells
ACHN [4] = assay: Growth inhibition of human ACHN cells
UO-31 = assay: Growth inhibition of human UO31 cells
PC-3 [5] = assay: Growth inhibition of human PC3 cells
DU-145 = assay: Growth inhibition of human DU145 cells
BT-549 [6] = assay: Growth inhibition of human BT549 cells
T47D = assay: Growth inhibition of human T47D cells
CCRF-CEM [7] = assay: Growth inhibition of human CCRF-CEM cells assessed tumor cell growth at 10^-5 M; parameters: scale not given: the % may be the effect or the level left
Method in brief: (§1)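 NCI 60-human-tumor-cell-line panel screen. Each compound was tested at a single concentration of 10^-5 M, and percent growth of tumor cells was recorded for each cell line. Growth inhibition was expressed from these percent-growth values.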

[8] = Growth inhibition of human […] cells assessed tumor cell growth at 10^-5 M; parameters: scale not given: the % may be the effect or the level left; method in brief: as §1
HOP-62 = assay: Growth inhibition of human HOP62 cells assessed tumor cell growth at 10^-5 M; parameters: scale not given: the % may be the effect or the level left; method in brief: as §1
HOP-92 = assay: Growth inhibition of human HOP92 cells assessed tumor cell growth at 10^-5 M; parameters: scale not given: the % may be the effect or the level left; method in brief: as §1
NCI-H226 [9] = assay: Growth inhibition of human NCI-H226 cells assessed tumor cell growth at 10^-5 M; parameters: scale not given: the % may be the effect or the level left; method in brief: as §1
NCI-H322M = assay: Growth inhibition of human NCI-H322M cells assessed tumor cell growth at 10^-5 M; parameters: scale not given: the % may be the effect or the level left; method in brief: as §1
NCI-H522 = assay: Growth inhibition of human NCI-H522 cells assessed tumor cell growth at 10^-5 M; parameters: scale not given: the % may be the effect or the level left; method in brief: as §1
COLO 205 = assay: Growth inhibition of human COLO205 cells assessed tumor cell growth at 10^-5 M; parameters: scale not given: the % may be the effect or the level left; method in brief: as §1
HCT-15 = assay: Growth inhibition of human HCT15 cells assessed tumor cell growth at 10^-5 M; parameters: scale not given: the % may be the effect or the level left; method in brief: as §1
SF-539 = assay: Growth inhibition of human SF539 cells assessed tumor cell growth at 10^-5 M; parameters: scale not given: the % may be the effect or the level left; method in brief: as §1
SNB-75 = assay: Growth inhibition of human SNB75 cells assessed tumor cell growth at 10^-5 M; parameters: scale not given: the % may be the effect or the level left
Method in brief: (§2)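 Single-dose screen at 10^-5 M across the 60 human tumor cell line panel, run to NCI standards. The value is the percent growth of each cell line in the presence of compound. Compounds active at this dose moved on to five-concentration testing (10^-4 to 10^-8 M).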

U-251 [10] = assay: Growth inhibition of human U251 cells assessed tumor cell growth at 10^-5 M; parameters: scale not given: the % may be the effect or the level left; method in brief: as §2
SK-MEL-5 = assay: Growth inhibition of human SK-MEL-5 cells assessed tumor cell growth at 10^-5 M; parameters: scale not given: the % may be the effect or the level left; method in brief: as §1
UACC-257 = assay: Growth inhibition of human UACC257 cells assessed tumor cell growth at 10^-5 M; parameters: scale not given: the % may be the effect or the level left; method in brief: as §2
OVCAR-3 = assay: Growth inhibition of human OVCAR3 cells assessed tumor cell growth at 10^-5 M; parameters: scale not given: the % may be the effect or the level left; method in brief: as §1
OVCAR-4 = assay: Growth inhibition of human OVCAR4 cells assessed tumor cell growth at 10^-5 M; parameters: scale not given: the % may be the effect or the level left; method in brief: as §1
OVCAR-5 [11] = assay: Growth inhibition of human OVCAR5 cells assessed tumor cell growth at 10^-5 M; parameters: scale not given: the % may be the effect or the level left; method in brief: as §1
OVCAR-8 = assay: Growth inhibition of human OVCAR8 cells assessed tumor cell growth at 10^-5 M; parameters: scale not given: the % may be the effect or the level left; method in brief: as §1
A498 [12] = assay: Growth inhibition of human A498 cells assessed tumor cell growth at 10^-5 M; parameters: scale not given: the % may be the effect or the level left; method in brief: as §1
ACHN [13] = assay: Growth inhibition of human ACHN cells assessed tumor cell growth at 10^-5 M; parameters: scale not given: the % may be the effect or the level left; method in brief: as §1
TK-10 = assay: Growth inhibition of human TK10 cells assessed tumor cell growth at 10^-5 M; parameters: scale not given: the % may be the effect or the level left; method in brief: as §2
PC-3 [14] = assay: Growth inhibition of human PC3 cells assessed tumor cell growth at 10^-5 M; parameters: scale not given: the % may be the effect or the level left; method in brief: as §1
MCF7 = assay: Growth inhibition of human MCF7 cells assessed tumor cell growth at 10^-5 M; parameters: scale not given: the % may be the effect or the level left; method in brief: as §1
[15] = Growth inhibition of human Hs 578T cells assessed tumor cell growth at 10^-5 M; parameters: scale not given: the % may be the effect or the level left; method in brief: as §1
BT-549 [16] = assay: Growth inhibition of human BT549 cells assessed tumor cell growth at 10^-5 M; parameters: scale not given: the % may be the effect or the level left; method in brief: as §1
MDA-MB-468 = assay: Growth inhibition of human MDA-MB-468 cells assessed tumor cell growth at 10^-5 M; parameters: scale not given: the % may be the effect or the level left; method in brief: as §1
CCRF-CEM [17] = assay: Growth inhibition of human CCRF-CEM cells
HL-60(TB) = assay: Growth inhibition of human HL-60(TB) cells
K562 = assay: Growth inhibition of human K562 cells
MOLT-4 = assay: Growth inhibition of human MOLT4 cells
SR = assay: Growth inhibition of human SR cells
A549 = assay: Growth inhibition of human A549 cells
NCI-H226 [18] = assay: Growth inhibition of human NCI-H226 cells
NCI-H23 = assay: Growth inhibition of human NCI-H23 cells
[19] = read-out: LC50 (the source's name)

CC1=NN(c2cccc(Cl)c2)C(=O)/C1=C\C=C\c1ccccc1
GI50 (HCT-116): 1.5 µM
CC50 (HCT-116; [19]): 6.1 µM
GI50 (HT-29): 2.9 µM
CC50 (HT-29; [19]): > 100 µM
GI50 (SF-268): 2.3 µM
CC50 (SF-268; [19]): > 100 µM
GI50 (U-251 [1]): 1.7 µM
CC50 (U-251 [1]; [19]): 23.9 µM
GI50 (Malme-3M): 2.7 µM
CC50 (Malme-3M; [19]): > 100 µM
GI50 (M14): 1.6 µM
CC50 (M14; [19]): 7.5 µM
GI50 (MDA-MB-435): 2.5 µM
CC50 (MDA-MB-435; [19]): > 100 µM
GI50 (SK-MEL-2): 3.8 µM
CC50 (SK-MEL-2; [19]): > 100 µM
GI50 (UACC-62): 1.7 µM
CC50 (UACC-62; [19]): 8.5 µM
GI50 (OVCAR-5 [2]): 2.8 µM
CC50 (OVCAR-5 [2]; [19]): > 100 µM
GI50 (SK-OV-3): 3.2 µM
CC50 (SK-OV-3; [19]): > 100 µM
GI50 (786-0): 2.1 µM
CC50 (786-0; [19]): 10.2 µM
GI50 (A498 [3]): 17.7 µM
CC50 (A498 [3]; [19]): > 100 µM
GI50 (ACHN [4]): 1.7 µM
CC50 (ACHN [4]; [19]): 6.1 µM
GI50 (UO-31): 1.6 µM
CC50 (UO-31; [19]): 7.5 µM
GI50 (PC-3 [5]): 2.9 µM
CC50 (PC-3 [5]; [19]): > 100 µM
GI50 (DU-145): 2.8 µM
CC50 (DU-145; [19]): 53.7 µM
GI50 (BT-549 [6]): 1.6 µM
CC50 (BT-549 [6]; [19]): 6.1 µM
GI50 (T47D): 2.2 µM
CC50 (T47D; [19]): > 100 µM
Activity (CCRF-CEM [7]): 2.35%
Activity [8]: 15.38%
Activity (HOP-62): 6.78%
Activity (HOP-92): 101.34%
Activity (NCI-H226 [9]): 3.87%
Activity (NCI-H322M): 111.8%
Activity (NCI-H522): 34.37%
Activity (COLO 205): 11.57%
Activity (HCT-15): 5%
Activity (SF-539): 21.62%
Activity (SNB-75): 62.01%
Activity (U-251 [10]): -57.37%
Activity (SK-MEL-5): 5.05%
Activity (UACC-257): 63.3%
Activity (OVCAR-3): 103.59%
Activity (OVCAR-4): -20.79%
Activity (OVCAR-5 [11]): 143.86%
Activity (OVCAR-8): 0.37%
Activity (A498 [12]): 109.76%
Activity (ACHN [13]): -51.29%
Activity (TK-10): 44.8%
Activity (PC-3 [14]): 45.45%
Activity (MCF7): 5.42%
Activity [15]: 132.74%
Activity (BT-549 [16]): 78.36%
Activity (MDA-MB-468): 9.96%
GI50 (CCRF-CEM [17]): 3.1 µM
CC50 (CCRF-CEM [17]; [19]): > 100 µM
GI50 (HL-60(TB)): 3.1 µM
CC50 (HL-60(TB); [19]): > 100 µM
GI50 (K562): 2.8 µM
CC50 (K562; [19]): > 100 µM
GI50 (MOLT-4): 3.1 µM
LC50 (MOLT-4): > 100 µM
GI50 (SR): 2.3 µM
CC50 (SR; [19]): > 100 µM
GI50 (A549): 16.2 µM
CC50 (A549; [19]): > 100 µM
GI50 (NCI-H226 [18]): 2.6 µM
CC50 (NCI-H226 [18]; [19]): 64.5 µM
GI50 (NCI-H23): 2.3 µM
LC50 (concentration killing 50% of cells) (NCI-H23): > 100 µM
